Data from ChEMBL document CHEMBL1240350, “In vitro activity of CEM-101 against Streptococcus pneumoniae and Streptococcus pyogenes with defined macrolide resistance mechanisms” (Antimicrob Agents Chemother, 2010).
Values after ≈ are worked out from the molar mass of the structure shown.

Columns and labels:
Streptococcus pneumoniae [1] = test: Antibacterial activity against macrolide-resistant Streptococcus pneumoniae harboring erm(B) gene after overnight incubation by agar dilution method; type: functional
In short: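 Agar dilution MICs on Mueller-Hinton agar with 5% sheep blood. Inoculum 10^4 CFU/spot, incubated overnight at 35°C in ambient air. Clinical S. pneumoniae or group A streptococcal isolates; resistance genotypes (erm(B), erm(A), mef(A)/mef(E)) were assigned by PCR. S. pneumoniae ATCC 49619 served as QC strain in each run. Range, MIC50 and MIC90 reported per phenotype group.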

Streptococcus pyogenes [2] = test: Antibacterial activity against macrolide-resistant Streptococcus pyogenes 2011 harboring mef(A) gene after 35 passages and 10 compound-free subculturing by retest method
Streptococcus pneumoniae [3] = test: Antibacterial activity against macrolide-resistant Streptococcus pneumoniae 3665 harboring mef(A) gene after 14 passages and 10 compound-free subculturing by retest method; type: functional
Streptococcus pneumoniae [4] = test: Antibacterial activity against Streptococcus pneumoniae harboring mef(A) gene after overnight incubation by agar dilution method; type: functional
In short: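 Clinical isolates collected 1998–2008, with macrolide-resistance genes confirmed by PCR. MICs by agar dilution on Mueller-Hinton agar with 5% sheep blood. Inoculum 10^4 CFU/spot, incubated overnight at 35°C in ambient air. S. pneumoniae ATCC 49619 was the quality-control strain in every run.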

Streptococcus pneumoniae [5] = test: Antibacterial activity against macrolide-resistant Streptococcus pneumoniae 1635 harboring erm(A) gene after 32 passages and 10 compound-free subculturing by retest method; type: functional
In short: (§1)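 Multistep selection by daily serial passage in subinhibitory drug concentrations. Medium was cation-adjusted Mueller-Hinton broth plus 5% lysed horse blood. Each day the next inoculum came from the tube 1–2 dilutions below the MIC whose turbidity matched the growth control, for up to 50 days. Clone MICs by CLSI macrodilution; identity to the parent confirmed by SmaI PFGE.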

Streptococcus pneumoniae [6] = test: Antibacterial activity against macrolide-resistant Streptococcus pneumoniae 3009 harboring mutation in 23S rRNA after 20 passages and 10 compound-free subculturing by retest method; type: functional
Streptococcus pneumoniae [7] = test: Antibacterial activity against penicillin-resistant Streptococcus pneumoniae after overnight incubation by agar dilution method; type: functional
In short: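 Agar dilution on Mueller-Hinton agar supplemented with 5% sheep blood. Inoculum 10^4 CFU/spot, incubated overnight at 35°C in ambient air. Test strains were clinical pneumococcal isolates. S. pneumoniae ATCC 49619 was included as the quality control strain in each run. MIC range, MIC50 and MIC90 were reported for each susceptibility category.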

Streptococcus pneumoniae [8] = test: Antibacterial activity against macrolide-resistant Streptococcus pneumoniae 2686 harboring mutation in L4 ribosomal protein after 14 passages following overnight incubation by agar dilution method; type: functional
Streptococcus pneumoniae [9] = test: Antibacterial activity against macrolide-resistant Streptococcus pneumoniae 2686 harboring mutation in L4 ribosomal protein after 50 passages following overnight incubation by agar dilution method; type: functional
Streptococcus pneumoniae [10] = test: Antibacterial activity against macrolide-resistant Streptococcus pneumoniae 1635 harboring erm(A) gene after 14 passages following overnight incubation by agar dilution method; type: functional
Streptococcus pneumoniae [11] = test: Antibacterial activity against macrolide-resistant Streptococcus pneumoniae 3665 harboring mef(A) gene after 50 passages following overnight incubation by agar dilution method; type: functional
Streptococcus pneumoniae [12] = test: Antibacterial activity against macrolide-susceptible Streptococcus pneumoniae 1077 after 49 passages following overnight incubation by agar dilution method; type: functional
Streptococcus pyogenes [13] = test: Antibacterial activity against macrolide-resistant Streptococcus pyogenes 237 harboring mutation in L4 ribosomal protein after 43 passages following overnight incubation by agar dilution method
Streptococcus pneumoniae [14] = test: Antibacterial activity against macrolide-resistant Streptococcus pneumoniae 3009 harboring mutation in 23S rRNA after 50 passages following overnight incubation by agar dilution method; type: functional
Streptococcus pneumoniae [15] = test: Antibacterial activity against macrolide-susceptible Streptococcus pneumoniae 7127 harboring S20N mutation in L4 ribosomal protein and A105V mutation in L22 ribosomal protein after 43 passages following overnight incubation by agar dilution method; type: functional
Streptococcus pneumoniae [16] = test: Antibacterial activity against macrolide-resistant Streptococcus pneumoniae 1076 harboring erm(B) and mef(A) gene after 14 passages following overnight incubation by agar dilution method; type: functional
Streptococcus pneumoniae [17] = test: Antibacterial activity against macrolide-resistant Streptococcus pneumoniae 24 harboring erm(B) gene after 14 passages following overnight incubation by agar dilution method; type: functional
Streptococcus pneumoniae [18] = test: Antibacterial activity against macrolide-resistant Streptococcus pneumoniae 3665 harboring mef(A) gene after 14 passages following overnight incubation by agar dilution method; type: functional
Streptococcus pneumoniae [19] = test: Antibacterial activity against macrolide-susceptible Streptococcus pneumoniae 1077 after 15 passages following overnight incubation by […]; type: functional
In short: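 S. pneumoniae parental strains were passaged daily in subinhibitory drug concentrations in cation-adjusted Mueller-Hinton broth with 5% lysed horse blood. Each passage was seeded from the tube 1 to 2 dilutions below the MIC whose turbidity matched the growth control. MICs of resistant clones were measured by CLSI macrodilution. Parent and clone identity was confirmed by PFGE of SmaI-digested DNA.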

Streptococcus pneumoniae [20] = test: Antibacterial activity against macrolide-resistant Streptococcus pneumoniae 1635 harboring erm(A) gene after 14 passages and 10 compound-free subculturing by retest method; type: functional; in short: as §1
Streptococcus pyogenes [21] = test: Antibacterial activity against macrolide-resistant Streptococcus pyogenes 2094 harboring erm(A) gene after 22 passages following overnight incubation by agar dilution method
Streptococcus pneumoniae [22] = test: Antibacterial activity against macrolide-susceptible Streptococcus pneumoniae 7127 harboring S20N mutation in L4 ribosomal protein and A105V mutation in L22 ribosomal protein after 16 passages following overnight incubation by agar dilution method; type: functional
Streptococcus pyogenes [23] = test: Antibacterial activity against macrolide-resistant Streptococcus pyogenes 237 harboring mutation in L4 ribosomal protein after 20 passages following overnight incubation by agar dilution method
[24] = Half life in human at 400 to 500 mg; conditions: in vivo
Streptococcus pneumoniae [25] = test: Antibacterial activity against macrolide-resistant Streptococcus pneumoniae 1635 harboring erm(A) gene after 32 passages following overnight incubation by agar dilution method; type: functional
[26] = Tmax in human at 400 to 500 mg; conditions: in vivo
Streptococcus pneumoniae [27] = test: Antibacterial activity against macrolide-resistant Streptococcus pneumoniae 3009 harboring mutation in 23S rRNA after 20 passages following overnight incubation by agar dilution method; type: functional
Streptococcus pneumoniae [28] = test: Antibacterial activity against macrolide-resistant Streptococcus pneumoniae 2686 harboring mutation in L4 ribosomal protein after 22 passages following overnight incubation by agar dilution method; type: functional
Streptococcus pyogenes [29] = test: Antibacterial activity against macrolide-resistant Streptococcus pyogenes 2368 harboring erm(B) gene after 18 passages following overnight incubation by agar dilution method
Streptococcus pneumoniae [30] = test: Antibacterial activity against macrolide-resistant Streptococcus pneumoniae 1076 harboring erm(B) and mef(A) gene after 18 passages following overnight incubation by agar dilution method; type: functional
Streptococcus pneumoniae [31] = test: Antibacterial activity against macrolide-susceptible Streptococcus pneumoniae 7127 harboring S20N mutation in L4 ribosomal protein and A105V mutation in L22 ribosomal protein after 29 passages following overnight incubation by agar dilution method; type: functional
[32] = Streptococcus pneumoniae, 3665, read-out: MIC
[33] = Streptococcus pneumoniae, 1635, read-out: MIC

Structure (SMILES)	MIC50 (Streptococcus pneumoniae [1])	MIC (Streptococcus pyogenes [2])	MIC (Streptococcus pneumoniae [3])	MIC (Streptococcus pneumoniae [3]; [32])	MIC50 (Streptococcus pneumoniae [4])	MIC90 (Streptococcus pneumoniae [4])	MIC (Streptococcus pneumoniae [5])	MIC (Streptococcus pneumoniae [6])	MIC50 (Streptococcus pneumoniae [7])	MIC (Streptococcus pneumoniae [10])	MIC (Streptococcus pneumoniae [11])	MIC (Streptococcus pneumoniae [14])	MIC90 (Streptococcus pneumoniae [1])	MIC (Streptococcus pneumoniae [17])	MIC (Streptococcus pneumoniae [18])	MIC (Streptococcus pneumoniae [20])	MIC (Streptococcus pneumoniae [20]; [33])	other results
CC[C@H]1OC(=O)[C@H](C)[C@@H](O[C@H]2C[C@@](C)(OC)[C@@H](O)[C@H](C)O2)[C@H](C)[C@@H](O[C@@H]2O[C@H](C)C[C@H](N(C)C)[C@H]2O)[C@](C)(OC)C[C@@H](C)C(=O)[C@H](C)[C@@H](O)[C@]1(C)O [CLARITHROMYCIN]	> 64 µg/mL	4 µg/mL (≈ 5.35 µM)	2 µg/mL (≈ 2.67 µM)	4 µg/mL (≈ 5.35 µM)	2 µg/mL (≈ 2.67 µM)	4 µg/mL (≈ 5.35 µM)	1 µg/mL (≈ 1.34 µM)	> 64 µg/mL	16 µg/mL (≈ 21.4 µM)	–	–	–	–	–	–	–	–	MIC (Streptococcus pneumoniae [8]): > 64 µg/mL
CCC[C@@H]1C[C@@H](C(=O)N[C@@H]([C@H]2O[C@H](SC)[C@H](O)[C@@H](O)[C@H]2O)[C@H](C)Cl)N(C)C1 [CLINDAMYCIN]	> 64 µg/mL	0.06 µg/mL (≈ 0.141 µM)	–	0.03 µg/mL (≈ 0.0706 µM)	0.06 µg/mL (≈ 0.141 µM)	0.06 µg/mL (≈ 0.141 µM)	0.03 µg/mL (≈ 0.0706 µM)	1 µg/mL (≈ 2.35 µM)	0.06 µg/mL (≈ 0.141 µM)	> 64 µg/mL	0.03 µg/mL (≈ 0.0706 µM)	2 µg/mL (≈ 4.71 µM)	–	–	–	–	–	MIC (Streptococcus pneumoniae [9]): 0.125 µg/mL (≈ 0.294 µM); MIC (Streptococcus pneumoniae [12]): 4 µg/mL (≈ 9.41 µM); MIC (Streptococcus pyogenes [13]): 0.5 µg/mL (≈ 1.18 µM); MIC (Streptococcus pneumoniae [15]): 0.25 µg/mL (≈ 0.588 µM)
CC[C@H]1OC(=O)[C@H](C)C(=O)[C@H](C)[C@@H](O[C@@H]2O[C@H](C)C[C@H](N(C)C)[C@H]2O)[C@](C)(OC)C[C@@H](C)C(=O)[C@H](C)[C@H]2N(CCCCn3cnc(-c4cccnc4)c3)C(=O)O[C@]12C [TELITHROMYCIN]	0.06 µg/mL (≈ 0.0739 µM)	0.25 µg/mL (≈ 0.308 µM)	0.25 µg/mL (≈ 0.308 µM)	0.25 µg/mL (≈ 0.308 µM)	0.125 µg/mL (≈ 0.154 µM)	0.25 µg/mL (≈ 0.308 µM)	0.03 µg/mL (≈ 0.0369 µM)	0.06 µg/mL (≈ 0.0739 µM)	0.125 µg/mL (≈ 0.154 µM)	–	–	0.03 µg/mL (≈ 0.0369 µM)	1 µg/mL (≈ 1.23 µM)	32 µg/mL (≈ 39.4 µM)	2 µg/mL (≈ 2.46 µM)	0.008 µg/mL (≈ 0.00985 µM)	0.004 µg/mL (≈ 0.00493 µM)	MIC (Streptococcus pneumoniae [16]): > 64 µg/mL; MIC (Streptococcus pneumoniae [19]): 0.25 µg/mL (≈ 0.308 µM); MIC90 (Streptococcus pneumoniae [7]): 0.5 µg/mL (≈ 0.616 µM); MIC (Streptococcus pyogenes [21]): 0.25 µg/mL (≈ 0.308 µM)
CC[C@H]1OC(=O)[C@@](C)(F)C(=O)[C@H](C)[C@@H](O[C@@H]2O[C@H](C)C[C@H](N(C)C)[C@H]2O)[C@](C)(OC)C[C@@H](C)C(=O)[C@H](C)[C@H]2N(CCCCn3cc(-c4cccc(N)c4)nn3)C(=O)O[C@]12C [SOLITHROMYCIN]	0.03 µg/mL (≈ 0.0355 µM)	0.06 µg/mL (≈ 0.071 µM)	–	–	0.03 µg/mL (≈ 0.0355 µM)	0.125 µg/mL (≈ 0.148 µM)	0.125 µg/mL (≈ 0.148 µM)	0.25 µg/mL (≈ 0.296 µM)	–	–	–	–	0.5 µg/mL (≈ 0.592 µM)	0.06 µg/mL (≈ 0.071 µM)	0.5 µg/mL (≈ 0.592 µM)	0.004 µg/mL (≈ 0.00473 µM)	0.004 µg/mL (≈ 0.00473 µM)	MIC (Streptococcus pneumoniae [22]): 0.125 µg/mL (≈ 0.148 µM); MIC (Streptococcus pyogenes [23]): 0.25 µg/mL (≈ 0.296 µM); half-life [24]: 5 h; MIC (Streptococcus pneumoniae [25]): 0.06 µg/mL (≈ 0.071 µM); Tmax [26]: 4 h; MIC (Streptococcus pneumoniae [27]): 0.25 µg/mL (≈ 0.296 µM); MIC (Streptococcus pneumoniae [28]): 0.5 µg/mL (≈ 0.592 µM); MIC (Streptococcus pyogenes [29]): 8 µg/mL (≈ 9.47 µM); MIC (Streptococcus pneumoniae [30]): 32 µg/mL (≈ 37.9 µM)
CC[C@H]1OC(=O)[C@H](C)[C@@H](O[C@H]2C[C@@](C)(OC)[C@@H](O)[C@H](C)O2)[C@H](C)[C@@H](O[C@@H]2O[C@H](C)C[C@H](N(C)C)[C@H]2O)[C@](C)(O)C[C@@H](C)CN(C)[C@H](C)[C@@H](O)[C@]1(C)O [AZITHROMYCIN]	–	16 µg/mL (≈ 21.4 µM)	–	–	4 µg/mL (≈ 5.34 µM)	8 µg/mL (≈ 10.7 µM)	4 µg/mL (≈ 5.34 µM)	> 64 µg/mL	–	> 64 µg/mL	16 µg/mL (≈ 21.4 µM)	–	–	–	–	–	–	MIC (Streptococcus pneumoniae [31]): 0.5 µg/mL (≈ 0.668 µM)
